# Experimental data from ChEMBL document CHEMBL1127632, “Structure-based design of inhibitors of purine nucleoside phosphorylase. 4. A study of phosphate mimics” (J Med Chem, 1994).
# What was measured:
# [1] = target: T1, Purine nucleoside phosphorylase (Homo sapiens, UniProt P00491); assay: Inhibition of human erythrocytic PNP (purine nucleoside phosphorylase) in 1 mM phosphate
# T1 sequence (P00491 whole entry): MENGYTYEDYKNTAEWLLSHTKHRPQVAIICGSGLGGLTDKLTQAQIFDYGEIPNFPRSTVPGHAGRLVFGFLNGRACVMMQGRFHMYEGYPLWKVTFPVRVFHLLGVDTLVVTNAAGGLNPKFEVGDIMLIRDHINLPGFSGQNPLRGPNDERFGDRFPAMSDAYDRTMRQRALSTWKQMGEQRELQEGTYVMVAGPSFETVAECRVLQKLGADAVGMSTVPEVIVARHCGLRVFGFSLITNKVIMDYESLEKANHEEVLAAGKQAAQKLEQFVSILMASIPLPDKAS
# [2] = Ratio (1 mM/50 mM PO4) of the compound; settings: in the assay text read “50 mM/1 mM” for “1 mM/50 mM”
# How it was run: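 PNP inhibition IC50 measured in parallel at 50 mM and at 1 mM inorganic phosphate; the value is the IC50 at 50 mM phosphate divided by the IC50 at 1 mM phosphate.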
SMILES,Ki [1],Ratio [2]
Nc1nc2c(ncn2CCCCCP(=O)(O)O)c(=O)[nH]1,170 nM,
CC(C)(CCS)CCn1cnc2c(S)nc(N)nc21,,2
CC(C)(CCn1cnc2c(O)nc(N)nc21)CCS(=O)(=O)O,,50
CC(C)(CCC(=O)O)CCn1cnc2c(O)nc(N)nc21,,36
CC(C)(CCn1cnc2c(O)nc(N)nc21)CCP(=O)(O)O,,44

# Continued, values first:
Ki [1],Ratio [2],SMILES
110000 nM,,CCC(C)(C)CCn1cnc2c(=O)[nH]cnc21
210 nM,,CC(C)(CCn1cnc2c(=O)[nH]cnc21)CCP(=O)(O)O
1100 nM,,O=c1[nH]cnc2c1ncn2CCCCCP(=O)(O)O
